Measured values: ChEMBL document CHEMBL1149905, “A mutual prodrug ester of GABA and perphenazine exhibits antischizophrenic efficacy with diminished extrapyramidal effects” (J Med Chem, 2008)
Activity calls are given as the source filed them.

How the values were obtained:
Rattus norvegicus [1] = experiment: Increase in prolactin level in Wistar rat plasma at 7.5 mg/kg, ip after 2 hrs relative to control; assay type: functional, organism-based; parameters: dose 7.5 mg/kg
Procedure, shortened: (§1)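 Male Wistar rats (150–230 g), four per group, dosed ip in 1% lactic acid vehicle. Blood taken from the orbital vein under light ether anesthesia before dosing and 1 and 2 h after. EDTA plasma was separated at 1600g for 20 min and frozen at -78 °C. Prolactin was measured by double-antibody rat prolactin RIA, compared with vehicle and time 0 (t test).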

Rattus norvegicus [2] = experiment: Increase in prolactin level in Wistar rat plasma at 7.5 mg/kg, ip after 1 hr relative to control; assay type: functional, organism-based; parameters: dose 7.5 mg/kg; procedure, shortened: as §1
Rattus norvegicus [3] = experiment: Toxicity assessed as induction of cataleptic extrapyramidal symptoms in Wistar rat at 7.5 mg/kg, ip after 7 hrs by wall descending test; assay type: organism-based; parameters: dose 7.5 mg/kg, route intraperitoneal; conditions: in vivo
Procedure, shortened: (§2)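 Rats (six/group) were injected ip with 5 mg/kg or 7.5 mg/kg of the parent drugs, or equimolar esters, in 1% lactic acid. Wall descending test: the time for a rat hanging on the cage wall to move its hind legs to the floor was recorded, with a 120 s maximum. Rats were tested every 30 min up to 420 min post-dose.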

Rattus norvegicus [4] = experiment: Toxicity assessed as induction of cataleptic extrapyramidal symptoms in Wistar rat at 5 mg/kg, ip after 2 hrs by wall descending test; assay type: organism-based; parameters: dose 5 mg/kg, route intraperitoneal; conditions: in vivo; procedure, shortened: as §2
Rattus norvegicus [5] = experiment: Reduction of cataleptic behavior in Wistar rat at 5 to 20 mg/kg, po by bar test; assay type: functional, organism-based
Procedure, shortened: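 Rats were gavaged with 5, 10 or 20 mg/kg or equimolar doses, and catalepsy was scored 4 h post-dose; a time course was run at 5 and 10 mg/kg. Bar test: forelimbs rested on a 5.5 cm bar, and the time to descend to the surface was recorded. Rats were tested individually, hourly, with a 120 s cutoff.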

Rattus norvegicus [6] = experiment: Reduction of D-amphetamine-induced hyperactivity in Wistar rat assessed as reduction of head movements at 2.5 mg/kg, po; assay type: functional, organism-based; parameters: dose 2.5 mg/kg
Procedure, shortened: (§3)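 Male Wistar rats (six/group) were dosed po with 1% lactic acid vehicle (two groups), 2.5 mg/kg or equimolar test agent, or GABA at 1 mg/kg. After 90 min, all groups except one vehicle group received D-amphetamine (2.0 mg/kg ip). Rats were placed singly in barrels, and after 30 min head movements and wall-climbing attempts over 120 s were counted double-blind.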

Rattus norvegicus [7] = experiment: Reduction of D-amphetamine-induced hyperactivity in Wistar rat assessed as reduction of wall-climbing at 2.5 mg/kg, po; assay type: functional, organism-based; parameters: dose 2.5 mg/kg; procedure, shortened: as §3
Rattus norvegicus [8] = experiment: Increase in prolactin level in Wistar rat plasma at 5 mg/kg, ip after 2 hrs relative to control; assay type: functional, organism-based; parameters: dose 5 mg/kg
Procedure, shortened: (§4)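 Male Wistar rats (150–230 g; four/group) received drug ip in 1% lactic acid, with a vehicle control group. Orbital-vein blood was taken under light ether anesthesia before dosing and at 1 and 2 h, collected into EDTA on ice. Plasma was spun at 1600g for 20 min and frozen at -78 °C. Prolactin was measured by double-antibody rat prolactin RIA. Comparison was by t test against control and time 0.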

Rattus norvegicus [9] = experiment: Increase in prolactin level in Wistar rat plasma at 7 to 28 mg/kg, po after 90 to 180 mins relative to control; assay type: functional, organism-based
Procedure, shortened: (§5)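 Five groups of male Wistar rats (4/group) were gavaged with 1% lactic acid vehicle, 5, 10 or 20 mg/kg, or equimolar 7, 14 or 28 mg/kg of the ester salt. Orbital-vein plasma was sampled under light ether at 0, 90 and 180 min and prolactin assayed by double-antibody RIA. Comparison was by t test against control and time 0.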

Rattus norvegicus [10] = experiment: Increase in prolactin level in Wistar rat plasma at 5 mg/kg, ip after 1 hr relative to control; assay type: functional, organism-based; parameters: dose 5 mg/kg; procedure, shortened: as §4
Rattus norvegicus [11] = experiment: Increase in prolactin level in Wistar rat plasma at 5 to 20 mg/kg, po after 90 to 180 mins relative to control; assay type: functional, organism-based; procedure, shortened: as §5
Rattus norvegicus [12] = experiment: Decrease in sedation in Wistar rat at 5 to 20 mg/kg, po; assay type: functional, organism-based
Procedure, shortened: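 Male Wistar rats (150–230 g) were dosed by gavage. During catalepsy testing, sedation/alertness was recorded double-blind. The ip study used this scale: 0 active mobile; * calm and mobile; ** calm and immobile; *** ataxic and non-alert.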

Rattus norvegicus [13] = experiment: Toxicity assessed as induction of cataleptic extrapyramidal symptoms in Wistar rat at 7.5 mg/kg, ip after 2 hrs by wall descending test; assay type: organism-based; parameters: dose 7.5 mg/kg, route intraperitoneal; conditions: in vivo
Procedure, shortened: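 Male Wistar rats (150–230 g), six per group, dosed ip in 1% lactic acid. Wall descending test: time for a rat hanging on the cage wall to move its hind legs and reach the floor, capped at 120 s. Rats were tested individually, every 30 min up to 420 min. Sedation was scored double-blind at the same time points.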

Rattus norvegicus [14] = experiment: Toxicity assessed as induction of cataleptic extrapyramidal symptoms in orally dosed Wistar rat by bar test; conditions: in vivo, po
Rattus norvegicus [15] = experiment: Inhibition of D-amphetamine-induced hyperactivity in Wistar rat at 2.5 mg/kg, po; assay type: functional, organism-based; parameters: dose 2.5 mg/kg; procedure, shortened: as §3

Cl.NCCCC(=O)OCCN1CCN(CCCN2c3ccccc3Sc3ccc(C(F)(F)F)cc32)CC1
Activity (Rattus norvegicus [1]): Active | Activity (Rattus norvegicus [2]): Active | Activity (Rattus norvegicus [3]): Non-toxic

Cl.NCCCC(=O)OCCN1CCN(CCCN2c3ccccc3Sc3ccc(Cl)cc32)CC1 [BL-1020]
Activity (Rattus norvegicus [4]): Non-toxic | Activity (Rattus norvegicus [5]): Active | Activity (Rattus norvegicus [6]): Active | Activity (Rattus norvegicus [7]): Active | Activity (Rattus norvegicus [8]): Active | Activity (Rattus norvegicus [9]): Active | Activity (Rattus norvegicus [10]): Active | Activity (Rattus norvegicus [11]): Active | Activity (Rattus norvegicus [12]): Active

OCCN1CCN(CCCN2c3ccccc3Sc3ccc(C(F)(F)F)cc32)CC1 [FLUPHENAZINE]
Activity (Rattus norvegicus [1]): Active | Activity (Rattus norvegicus [2]): Active | Activity (Rattus norvegicus [13]): Toxic

OCCN1CCN(CCCN2c3ccccc3Sc3ccc(Cl)cc32)CC1 [PERPHENAZINE]
Activity (Rattus norvegicus [14]): Dose-dependent effect | Activity (Rattus norvegicus [4]): Toxic | Activity (Rattus norvegicus [15]): Active | Activity (Rattus norvegicus [8]): Active | Activity (Rattus norvegicus [10]): Active
